Source: BindingDB's records for doi:10.1021/jm960074e (National Cancer Institute-Bethesda, 1996)

Biological target: Integrase (Human immunodeficiency virus 1, UniProt Q7ZJM1)
Assay: Inhibitory activity against HIV-1 integrase
Outline: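 Purified recombinant wild-type HIV-1 integrase, 200 nM final, preincubated with inhibitor for 30 min at 30 °C. Buffer: 25 mM MOPS pH 7.2, 7.5 mM MnCl2, 50 mM NaCl, 10% DMSO, 10% glycerol, BSA, DTT, 2-mercaptoethanol. Then 20 nM 5'-32P-labeled 21mer U5 duplex added for 60 min. Products run on denaturing 20% polyacrylamide gel and quantified by phosphorimager.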

Integrase, sequence (Q7ZJM1 whole entry): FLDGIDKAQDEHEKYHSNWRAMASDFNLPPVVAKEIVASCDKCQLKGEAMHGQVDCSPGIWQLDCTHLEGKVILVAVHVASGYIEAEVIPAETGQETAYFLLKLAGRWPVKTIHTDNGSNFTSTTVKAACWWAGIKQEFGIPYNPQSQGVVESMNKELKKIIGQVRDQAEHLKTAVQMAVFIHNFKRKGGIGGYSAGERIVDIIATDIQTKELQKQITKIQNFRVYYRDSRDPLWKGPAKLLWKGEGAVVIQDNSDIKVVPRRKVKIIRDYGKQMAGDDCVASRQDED

Row | SMILES | IC50
1 | O=C1C(=O)c2ccccc2C(=O)C1=C(c1ccc(Cl)cc1)c1c(O)c(O)c2ccccc2c1O [2-[4-chlorophenyl(3-hydroxy-1,4-dioxo-1,4-dihydro-2-naphthalenyl)methyl]-3-hydroxy-1,4-dihydro-1,4-naphthalenedione] | > 100 µM
2 | CCOc1ccc(C(=C2C(=O)C(=O)c3ccccc3C2=O)c2c(O)c(O)c3ccccc3c2O)cc1OC [2-[4-ethoxy-3-methoxyphenyl(3-hydroxy-1,4-dioxo-1,4-dihydro-2-naphthalenyl)methyl]-3-hydroxy-1,4-dihydro-1,4-naphthalenedione] | 100 µM
3 | CC(=C1C(=O)C(=O)c2ccccc2C1=O)c1c(O)c(O)c2ccccc2c1O [2-hydroxy-3-[1-(3-hydroxy-1,4-dioxo-1,4-dihydro-2-naphthalenyl)ethyl]-1,4-dihydro-1,4-naphthalenedione] | > 100 µM
4 | CC(=O)c1cccc(NC(=O)C(=O)c2c(O)c3ccccc3oc2=O)c1 [N-(3-Acetyl-phenyl)-2-(4-hydroxy-2-oxo-2H-chromen-3-yl)-2-oxo-acetamide] | > 100 µM
5 | O=C1Oc2ccccc2C(O)C1Cc1c(O)c2ccccc2oc1=O (stereo not given) [NSC-41834] | > 100 µM
6 | CN(C)c1ccc(C(=C2C(=O)C(=O)c3ccccc3C2=O)c2c(O)c(O)c3ccccc3c2O)cc1 [NSC-92203] | > 100 µM
7 | O=C1C(=O)C(Sc2ccccc2)C(=O)c2ccccc21 (stereo not given) [NSC-108029] | > 100 µM
8 | COc1cc(C(=C2C(=O)C(=O)c3ccccc3C2=O)c2c(O)c(O)c3ccccc3c2O)cc(OC)c1OC [NSC-117278] | > 100 µM
9 | O=C(c1cccc([N+](=O)[O-])c1)c1c(O)c2ccccc2oc1=O [NSC-133800] | > 100 µM
10 | Cc1ccc(S(=O)(=O)NN=C(CCN2CCCC2)CC(c2ccccc2)c2c(O)c3ccccc3oc2=O)cc1 (stereo not given) [NSC-647410] | > 100 µM
